mIAP act: increases mouse intestinal alkaline phosphatase activity. 0.24% of 330,000 active. activation factor at 10 µM. muIAP, CDP-Star luminescence, 30 min; hits give high values; 1 = vehicle-only enzyme signal, 0 = enzyme-free wells;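 active means activation factor of at least 2 at 20 µM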
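Assay system: mouse IAP enzyme; reagent: chemiluminescent substrate CDP-Star; dosing: test compounds delivered from DMSO solution; schedule: 30 min at room temperature; measured by: luminescence from enzymatic CDP-Star hydrolysis; controls: DMSO-only wells and no-enzyme negative control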
bIAP activator: intestinal alkaline phosphatase (bovine) activation; purified bovine IAP, CDP-star luminescence, 30 min; hits give high values; fold of DMSO-control signal, blank-subtracted; activation factor at 20 µM; 0.17% of 200,000 active; AID 1016;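 active means activation factor of 2 or more at 20 µM, a signal rise over negative controls twice the positive control's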
hIAP block: human IAP inhibition; P09923; purified IAP, CDP-Star luminescence, 30 min; inhibition, % at 10 µM; 0.12% of 330,000 active;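 active means inhibition reaching a set limit with compound at 10 µM in the primary screen, cut at about 35% in these data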
Target sequence (P09923 whole entry, looked up): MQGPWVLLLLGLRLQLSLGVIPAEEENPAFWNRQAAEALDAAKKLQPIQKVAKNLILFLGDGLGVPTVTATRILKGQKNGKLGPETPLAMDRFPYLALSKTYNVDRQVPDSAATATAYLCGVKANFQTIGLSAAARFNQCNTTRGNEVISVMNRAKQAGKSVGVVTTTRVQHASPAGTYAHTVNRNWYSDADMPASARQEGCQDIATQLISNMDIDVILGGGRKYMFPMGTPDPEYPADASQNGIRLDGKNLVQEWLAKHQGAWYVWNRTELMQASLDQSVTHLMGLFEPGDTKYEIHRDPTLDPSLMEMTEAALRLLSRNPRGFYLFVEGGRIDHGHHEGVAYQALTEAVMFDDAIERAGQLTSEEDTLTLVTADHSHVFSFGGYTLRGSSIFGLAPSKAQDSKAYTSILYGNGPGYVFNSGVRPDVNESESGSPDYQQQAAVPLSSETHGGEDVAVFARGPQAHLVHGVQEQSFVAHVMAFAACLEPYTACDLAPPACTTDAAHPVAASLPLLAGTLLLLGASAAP
mIAP block: mouse IAP inhibition; purified mouse IAP, CDP-Star luminescence, 30 min; inhibition, % at 10 µM; 0.2% of 330,000 active; AID 2806;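 active means inhibition of at least 40% at 10 µM in the primary screen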
hIAP act: human IAP activation. P09923. purified human IAP, CDP-Star luminescence, 30 min; hits give high values; 1 = vehicle-only enzyme, 0 = enzyme-free background. activation factor at 10 µM. 0.16% of 330,000 active;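 active means activation factor of the enzyme at least 2-fold when tested at 20 µM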
bIAP inh: blocks bovine intestinal alkaline phosphatase activity; purified bovine IAP, CDP-star luminescence, 30 min; inhibition, % at 20 µM; 190,000 tested, under 10 active; AID 1019;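 active means over 50% inhibition of intestinal alkaline phosphatase at 20 µM in the single-dose screen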
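Incubation: 30 min reaction at room temperature / Material: purified bovine intestinal alkaline phosphatase (IAP) enzyme / Input: enzyme at 1/65,000,000 dilution / Dosing: 20 µM single dose / Signal: CDP-star luminescence signal / Reagent: CDP-star chemiluminescent phosphatase substrate, 30 µM final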
Numbers stand for hits. In the library only some 0.79% were active in any assay of this set; here they are far more common.

Screening O=C(CN1C(=O)NC2(CCCc3ccccc32)C1=O)NCc1ccc(Cl)cc1Cl (stereo not given) returned mIAP act inactive, hIAP block inactive, mIAP block inactive and hIAP act inactive.
`O=C(Nc1cccc(-c2cccc(Cl)c2)c1)C1CCN(Cc2ccccn2)CC1` gave mIAP act inactive, hIAP block inactive, mIAP block inactive and hIAP act inactive.
For C[C@@H]1NC(=O)N(c2ccc(F)cc2)C1=O the results were mIAP act inactive, hIAP block inactive, mIAP block inactive and hIAP act inactive.
For O=C(NC1CC2CCC(C1)N2Cc1nnnn1Cc1ccco1)NC12CC3CC(CC(C3)C1)C2 (stereo not given) the results were mIAP act inactive, bIAP activator 3.4, hIAP block inactive, mIAP block inactive, hIAP act inactive and bIAP inh inactive.
Screening COc1cccc(NC(=O)Nc2ccc(Cc3ccncc3)cc2)c1 returned mIAP act 4.57, bIAP activator inactive, hIAP block inactive, mIAP block inactive, hIAP act inactive and bIAP inh inactive.
`CC(C)(C)c1ccc(OCC(=O)Nc2ccc(-c3nc4cccnc4o3)cc2)cc1` gave mIAP act inactive, bIAP activator 2, hIAP block inactive, mIAP block inactive, hIAP act inactive and bIAP inh inactive.
CCOC(=O)c1ccc(NC(=O)NCc2ccc(OC)cc2)cc1 was read as mIAP act 2.2, bIAP activator inactive, hIAP block inactive, mIAP block inactive, hIAP act inactive and bIAP inh inactive.
`CCOc1ccc(NC(=O)CN2C(=O)COc3ccc(S(=O)(=O)N4CCCCC4)cc32)cc1` gave mIAP act inactive, hIAP block inactive, mIAP block inactive and hIAP act inactive.
For CN(C)/C=C/c1oc2ccc(O)cc2c1[N+](=O)[O-] the results were mIAP act inactive, bIAP activator inactive, hIAP block 46.3, mIAP block inactive, hIAP act inactive and bIAP inh inactive.
For CCOC(=O)c1cccc(NC(=S)NCc2ccc(C)cc2)c1 the results were mIAP act 2.4, bIAP activator inactive, hIAP block inactive, mIAP block inactive, hIAP act inactive and bIAP inh inactive.
Screening O=C(CSc1ncnc2c1cnn2-c1ccccc1)NC1CCS(=O)(=O)C1 (stereo not given) returned mIAP act inactive, hIAP block inactive, mIAP block inactive and hIAP act inactive.
For CC(C)c1ccc(S(=O)(=O)Nc2ccc(O)c(Sc3ncn[nH]3)c2)cc1 the results were mIAP act inactive, hIAP block inactive, mIAP block inactive and hIAP act inactive.
Screening O=C(Nc1cccc(-c2cccc(F)c2)c1)C1CCN(CC2CCOC2)CC1 (stereo not given) returned mIAP act inactive, hIAP block inactive, mIAP block inactive and hIAP act inactive.
For COc1cccc(C2(c3cccc(OC)c3)CC2C(=O)Nc2cccc3ccccc23)c1 (stereo not given) the results were mIAP act inactive, bIAP activator inactive, hIAP block inactive, mIAP block inactive, hIAP act inactive and bIAP inh inactive.
`Cc1cccc(OCCCCCn2ccnc2)c1C` gave mIAP act inactive, bIAP activator 3, hIAP block inactive, mIAP block inactive, hIAP act inactive and bIAP inh inactive.
For CC(=O)Nc1ccc2nc(CN3CCC(CO)(CCc4ccccc4)CC3)ccc2c1 the results were mIAP act inactive, hIAP block inactive, mIAP block inactive and hIAP act inactive.
CC(=O)Nc1ccc(NC(=O)C(C)OC(=O)CCCOc2ccc(Cl)c(C)c2)cc1 (stereo not given) was read as mIAP act inactive, hIAP block inactive, mIAP block inactive and hIAP act inactive.
COC(=O)c1ccc(OC(=O)CCN2c3ccccc3Sc3ccccc32)cc1 was read as mIAP act inactive, bIAP activator 5.1, hIAP block inactive, mIAP block inactive, hIAP act inactive and bIAP inh inactive.
`S=C(NCc1cccc(Cl)c1)NC1CCCCC1` gave mIAP act 2.47, bIAP activator inactive, hIAP block inactive, mIAP block inactive, hIAP act inactive and bIAP inh inactive.
Screening COc1ccc(C)cc1CN1C(=O)c2ccccc2C1=O returned mIAP act inactive, hIAP block inactive, mIAP block inactive and hIAP act inactive.
Screening COc1cccc(NC(=O)C2CC2(c2cccc(OC)c2)c2cccc(OC)c2)c1 (stereo not given) returned mIAP act 2.23, bIAP activator inactive, hIAP block inactive, mIAP block inactive, hIAP act inactive and bIAP inh inactive.
Screening O=C(c1ccc(S(=O)(=O)N2CCc3ccccc3C2)cc1)N1CCCCC1 returned mIAP act inactive, bIAP activator inactive, hIAP block inactive, mIAP block inactive, hIAP act inactive and bIAP inh inactive.
For CC(=O)Nc1nc(-c2cccc3ccccc23)cs1 the results were mIAP act inactive, hIAP block inactive, mIAP block inactive and hIAP act inactive.
O=C(CSc1nc2ccccc2c(=O)n1CCCN1CCOCC1)Nc1ccccc1OC(F)F was read as mIAP act inactive, hIAP block inactive, mIAP block inactive and hIAP act inactive.
For Cn1cccc1/C=C1\SC(=S)N(NC(=O)c2ccccc2O)C1=O the results were mIAP act inactive, hIAP block inactive, mIAP block inactive and hIAP act inactive.
O=C(Nc1ccccc1)Nc1cccc2ccccc12 was read as mIAP act 2.9, hIAP block inactive, mIAP block inactive and hIAP act inactive.
Screening Cc1cc(C(=O)C(=O)O)c(C)n1-c1ccc(Cl)c(Cl)c1 returned mIAP act inactive, bIAP activator 2.5, hIAP block inactive, mIAP block inactive, hIAP act inactive and bIAP inh inactive.
Screening Cc1cc(C)cc(OCC(=O)OCC(=O)Nc2cc(S(=O)(=O)N3CCOCC3)ccc2Cl)c1 returned mIAP act inactive, hIAP block inactive, mIAP block inactive and hIAP act inactive.
O=C(NN1C(=O)/C(=C/c2cc([N+](=O)[O-])ccc2O)SC1=S)c1ccccc1O was read as mIAP act inactive, hIAP block inactive, mIAP block 51.3 and hIAP act inactive.
`O=C(N/N=C/c1ccc(-c2ccccc2[N+](=O)[O-])o1)c1cncc(Br)c1` gave mIAP act inactive, bIAP activator 3.7, hIAP block inactive, mIAP block inactive, hIAP act inactive and bIAP inh inactive.
Screening O=C(NCc1ccccc1Cl)c1ccc2nnsc2c1 returned mIAP act inactive, hIAP block inactive, mIAP block inactive and hIAP act inactive.

Compound activity from PubChem BioAssay.
